Consider twelve molecules from ChEMBL document CHEMBL3585255, “The Cephalostatins. 24. Isolation, Structure, and Cancer Cell Growth Inhibition of Cephalostatin 20” (2015).

Broadly, the GI50 is the concentration at which growth is held to half of that of the control. A lower GI50 goes with more potent growth inhibition.

What all share (assay type): functional
One test relates to MCF7. The test is described as follows: Cytotoxicity against human MCF7 cells after 48 hrs by sulforhodamine B assay. The conditions noted are these: MCF7, 48 h. The method, boiled down:
(§1)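 Cells in RPMI1640 with 5% fetal bovine serum were plated in 96-well plates and incubated 24 h before serial dilutions of compound were added. After 48 h exposure, cells were fixed with trichloroacetic acid and stained with sulforhodamine B, and optical density was read on a plate reader. GI50, the concentration giving 50% reduction in net protein increase, was calculated from the OD data.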

Test [1] is described as follows: Cytotoxicity against human KM20L2 cells after 48 hrs by sulforhodamine B assay. The conditions noted are these: KM-20L2, 48 h. The method, boiled down:
as §1
A general note: Sulforhodamine B stains cellular protein and so reports cell mass.

The test system of a further test is SF-268. In words: Cytotoxicity against human SF268 cells after 48 hrs by sulforhodamine B assay. Conditions: SF-268, 48 h. The method, boiled down:
as §1

In another test the test system is NCI-H460. In words: Cytotoxicity against human NCI-H460 cells after 48 hrs by sulforhodamine B assay. Conditions: NCI-H460, 48 h. The method, boiled down:
as §1

Another test concerns DU-145. In words: Cytotoxicity against human DU145 cells after 48 hrs by sulforhodamine B assay. The conditions noted are these: DU-145, 48 h. The method, boiled down:
as §1

Test [2] in a line: Cytotoxicity against human BxPC3 cells after 48 hrs by sulforhodamine B assay. Conditions: BXPC-3, 48 h. The method, boiled down: as §1

Consider `CO[C@H]1c2nc3c(nc2C[C@@H]2CC[C@H]4C5=C[C@@H]6O[C@]7(O[C@](C)(CO)C[C@H]7O)[C@@H](C)[C@]6(O)[C@@]5(C)[C@H](O)C[C@@H]4[C@]21C)C[C@@]1(C)[C@@H](CC[C@H]2C4=CC[C@@H]5[C@H](C)[C@@]6(OC[C@]45C(=O)C[C@@H]21)OC(C)(C)C[C@H]6O)C3` [CEPHALOSTATIN 18], for which the GI50 came out at 3.3 nM in the test with MCF7; 3.1 nM in test [1]; 7.8 nM in the test with SF-268; 2.8 nM in the test with NCI-H460; 20 nM in the test with DU-145; 3.3 nM in test [2].

On to `C[C@@H]1[C@H]2CC=C3[C@@H]4CC[C@H]5Cc6nc7c(nc6C[C@]5(C)[C@@]4(O)CC(=O)[C@@]32CO[C@]12OC(C)(C)C[C@H]2O)C[C@@H]1CC[C@H]2C3=C[C@@H]4O[C@@]5(CC[C@](C)(O)CO5)[C@@H](C)[C@]4(O)[C@@]3(C)[C@H](O)C[C@@H]2[C@@]1(C)C7` [CEPHALOSTATIN 16], for which the 50% growth inhibitory concentration (GI50) came to 1.1 nM in the test with MCF7; 0.6 nM in test [1]; 5.2 nM in the test on SF-268; 0.64 nM in the test on NCI-H460; 12 nM with DU-145; 0.44 nM in test [2].

Consider `C[C@@H]1[C@]2(O[C@H]3C=C4[C@@H]5CC[C@H]6Cc7nc8c(nc7C[C@]6(C)[C@H]5C[C@@H](O)[C@]4(C)[C@]31O)C[C@@H]1CC[C@H]3C4=CC[C@@H]5[C@H](C)[C@@](O)([C@H](O)CC(C)(C)O)OC[C@]45C(=O)C[C@]3(O)[C@@]1(C)C8)O[C@](C)(CO)C[C@H]2O`, for which the GI50 in the test on MCF7 worked out at 22 nM; in test [1] it was 7.2 nM; in the test with SF-268, 36 nM; in the test on NCI-H460 it was 6 nM; in the test with DU-145 it was 210 nM; in test [2] it was 16 nM.

`C[C@@H]1[C@H]2CC=C3[C@@H]4CC[C@H]5Cc6nc7c(nc6C[C@]5(C)[C@H]4CC(=O)[C@@]32COC1(O)[C@H](O)CC(C)(C)O)C[C@@H]1CC[C@H]2C3=C[C@@H]4O[C@]5(O[C@](C)(CO)C[C@H]5O)[C@@H](C)[C@]4(O)[C@@]3(C)[C@H](O)C[C@@H]2[C@@]1(C)C7` (some centres not stated) [CEPHALOSTATIN 9]: the GI50 in the test with MCF7 was 110 nM; in test [1], 58 nM; with SF-268 it was 150 nM; in the test with NCI-H460, 39 nM; in the test on DU-145 it was greater than 1100 nM; in test [2], 14 nM.

For `CO[C@H]1c2nc3c(nc2C[C@@H]2CC[C@H]4C5=C[C@@H]6O[C@]7(O[C@](C)(CO)C[C@H]7O)[C@@H](C)[C@]6(O)[C@@]5(C)[C@H](O)C[C@@H]4[C@]21C)C[C@@]1(C)[C@@H](CC[C@H]2C4=CC[C@@H]5[C@H](C)[C@@]6(OC[C@]45C(=O)C[C@@]21O)OC(C)(C)C[C@H]6O)C3` [CEPHALOSTATIN 10], the GI50 in the test on MCF7 amounted to 1.4 nM; in test [1] it was 0.7 nM; with SF-268, 3.7 nM; in the test with NCI-H460 it was 0.6 nM; with DU-145, 8.5 nM; in test [2] it was 1.3 nM.

As for `C[C@@H]1[C@H]2CC=C3[C@H]4CC[C@H]5Cc6nc7c(nc6C[C@]5(C)[C@@]4(O)CC(=O)[C@@]32CO[C@]12OC(C)(C)C[C@H]2O)C[C@@H]1CC[C@H]2C3=C[C@@H]4O[C@]5(O[C@](C)(CO)C[C@H]5O)[C@@H](C)[C@]4(O)[C@@]3(C)[C@H](O)C[C@@H]2[C@@]1(C)C7` [CEPHALOSTATIN 17], the GI50 in the test with MCF7 was 0.43 nM; in test [1], 0.58 nM; with SF-268, 2.7 nM; in the test with NCI-H460 it was 0.46 nM; with DU-145 it was 3.3 nM; in test [2] it was 0.36 nM.

Regarding `C[C@@H]1[C@]2(O[C@H]3C=C4[C@@H]5CC[C@H]6Cc7nc8c(nc7C[C@]6(C)[C@H]5C[C@@H](O)[C@]4(C)[C@]31O)C[C@@H]1CC[C@H]3C4=C[C@@H]5O[C@]6(O[C@](C)(CO)C[C@H]6O)[C@@H](C)[C@]5(O)[C@@]4(C)[C@H](O)C[C@@H]3[C@@]1(C)C8)O[C@](C)(CO)C[C@H]2O` [CEPHALOSTATIN 12], the GI50 in the test with MCF7 was found to be 33 nM; in test [1], 38 nM; with SF-268, 150 nM; with NCI-H460 it was 37 nM; in the test with DU-145, 440 nM; in test [2] it was 31 nM.

For the molecule `CO[C@H]1c2nc3c(nc2C[C@@H]2CC[C@H]4C5=CC[C@@H]6[C@H](C)[C@@]7(OC[C@]56C(=O)C[C@@H]4[C@]21C)OC(C)(C)C[C@H]7O)C[C@@]1(C)[C@@H](CC[C@H]2C4=C[C@@H]5O[C@]6(O[C@](C)(CO)C[C@H]6O)[C@@H](C)[C@]5(O)[C@@]4(C)[C@H](O)C[C@@H]21)C3` [CEPHALOSTATIN 19], the GI50 with MCF7 turned out to be 7.4 nM; in test [1] it was 6.1 nM; with SF-268 it was 78 nM; in the test with NCI-H460 it was 5.3 nM; with DU-145, 30 nM; in test [2] it was 3.9 nM.

For the molecule `C[C@@H]1[C@]2(O[C@H]3C=C4[C@@H]5CC[C@H]6Cc7nc8c(nc7C[C@]6(C)[C@H]5C[C@@H](O)[C@]4(C)[C@]31O)C[C@@H]1CC[C@H]3C4=CC[C@@H]5[C@H](C)[C@@]6(OC[C@]45C(=O)C[C@]3(O)[C@@]1(C)C8)OC(C)(C)C[C@H]6O)O[C@](C)(CO)C[C@H]2O` [CEPHALOSTATIN 2], the GI50 with MCF7 came to 0.022 nM; in test [1], 0.006 nM; in the test on SF-268, 0.12 nM; in the test with NCI-H460, 0.0056 nM; in the test with DU-145, 0.11 nM; in test [2], 0.022 nM.

In the case of `C[C@H]1[C@H]2C[C@@H](O)c3c4c(cc(c32)OC12OC(C)(C)C[C@H]2O)[C@@]1(C)Cc2nc3c(nc2C[C@@H]1CC4)C[C@@]1(C)[C@@H](CC[C@H]2C4=C[C@@H]5O[C@@]6(C[C@]5(O)[C@@]4(C)[C@H](O)C[C@@H]21)O[C@](C)(CO)C[C@H]6O)C3` (some centres not stated) [CEPHALOSTATIN 6], the GI50 was 550 nM in the test with MCF7; 390 nM in test [1]; 610 nM with SF-268; 320 nM with NCI-H460; greater than 1100 nM with DU-145; 380 nM in test [2].

With `C[C@@H]1[C@]2(O[C@H]3C=C4[C@@H]5CC[C@H]6Cc7nc8c(nc7C[C@]6(C)[C@H]5C[C@@H](O)[C@]4(C)[C@]31O)C[C@@H]1CC[C@H]3C4=C[C@@H]5O[C@]6(CC[C@](C)(O)CO6)C[C@]5(O)[C@@]4(C)[C@H](O)C[C@@H]3[C@@]1(C)C8)O[C@](C)(CO)C[C@H]2O` [CEPHALOSTATIN 7], the GI50 turned out to be 50 nM in the test with MCF7; 48 nM in test [1]; 110 nM in the test on SF-268; 8.2 nM with NCI-H460; 470 nM in the test on DU-145; 5 nM in test [2].

Consider `C[C@@H]1[C@]2(O[C@H]3C=C4[C@@H]5CC[C@H]6Cc7nc8c(nc7C[C@]6(C)[C@H]5C[C@@H](O)[C@]4(C)[C@]31O)C[C@@H]1CC[C@H]3C4=CC[C@@H]5[C@H](C)[C@@]6(OC[C@]45C(=O)C[C@@H]3[C@@]1(C)C8)OC(C)(C)C[C@H]6O)O[C@](C)(CO)C[C@H]2O` [CEPHALOSTATIN 1], for which the GI50 with MCF7 was determined as 0.099 nM; in test [1], 0.066 nM; with SF-268, 1.6 nM; in the test on NCI-H460, 0.044 nM; in the test on DU-145, 0.11 nM; in test [2], 0.044 nM.
